In ChEMBL document CHEMBL1133751, “Design, synthesis, and biological evaluation of tricyclic nucleosides (dimensional probes) as analogues of certain antiviral polyhalogenated benzimidazole ribonucleosides” (J Med Chem, 2000):

Experiments:
[1] = Compound was tested for the inhibition of KB cell growth in quadruplicate wells; type: functional, cell-based; details: Homo sapiens
How it was run: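 KB cells grown through two population doublings with compound in quadruplicate wells. Growth quantified by crystal violet staining and spectrophotometric reading of eluted dye. IC50 from linear regression of percent inhibition against log concentration.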

[2] = system: HFF; assay: Visual cytotoxicity against stationary human foreskin fibroblasts (HFF) cells at the time of HCMV plaque enumeration; type: functional, cell-based
How it was run: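 Stationary HFF monolayers in the uninfected wells of the HCMV plaque assay inspected microscopically for cytotoxicity. Compounds in growth medium at 4–8 concentrations. IC50 from linear regression of percent inhibition against log concentration.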

[3] = system: Human alphaherpesvirus 1; assay: Antiviral activity against HSV-1 (herpes simplex virus), determined by ELISA in quadruplicate wells using BSC-1 cells; type: functional, organism-based; details: Human alphaherpesvirus 1, BSC-1
How it was run: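 KOS strain HSV-1 at 100 PFU/well added with selected drug concentrations in quadruplicate to 96-well dishes seeded with 10 000 BSC-1 cells/well and incubated overnight. Virus detected by ELISA. IC50 from linear regression of percent inhibition vs log concentration. Average of 2–3 separate experiments.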

[4] = system: HFF; assay: Antiviral activity against towne strain HCMV was determined by plaque reduction assay in duplicate wells using HFF cells; type: functional, cell-based; details: Homo sapiens
How it was run: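 HFF monolayers in 24-well dishes infected with about 100 PFU Towne HCMV (plaque-purified isolate P0) per cm2. Compounds in growth medium added to duplicate wells at 4–8 concentrations. Plaques scored. IC50 from linear regression of percent inhibition against log drug concentration.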

[5] = system: HFF; assay: Antiviral activity against towne strain HCMV was determined by yield reduction assay in duplicate wells using HFF cells; type: functional; details: Homo sapiens
How it was run: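 HFF cells plated in 96-well dishes and incubated overnight. Inoculated with Towne HCMV at MOI 0.5–1 PFU/cell, then drug added, in duplicate wells. Progeny virus yield measured. IC90 from the linear portion of log–log regression of yield versus drug concentration.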

OC[C@H]1OC(n2cnc3cc4cc(Cl)c(Cl)cc4nc32)[C@H](O)[C@@H]1O (stereo partly specified)
IC50 [1]: > 100 µM
IC50 [2]: > 10 µM
IC50 [3]: > 100 µM
IC50 [4]: > 10 µM

CC(C)Nc1nc2cc3cc(Cl)c(Cl)cc3nc2n1C1O[C@H](CO)[C@@H](O)[C@H]1O (stereo partly specified)
IC50 [1]: 90 µM
IC50 [2]: 32 µM
IC50 [3]: > 100 µM
IC50 [4]: 32 µM

Nc1nc2c(ncn2COC(CO)CO)c(=O)[nH]1 [GANCICLOVIR]
IC50 [1]: > 100 µM
IC50 [2]: > 100 µM
IC90 [5]: 1.6 µM

OC[C@H]1OC(n2cnc3nc4cc(Cl)c(Cl)cc4cc32)[C@H](O)[C@@H]1O (stereo partly specified)
IC50 [1]: 85 µM
IC50 [2]: > 100 µM
IC90 [5]: 85 µM
IC50 [3]: > 100 µM
IC50 [4]: > 100 µM

OC[C@H]1OC(n2c(SCc3ccccc3)nc3cc4cc(Cl)c(Cl)cc4cc32)[C@H](O)[C@@H]1O (stereo partly specified)
IC50 [1]: > 100 µM
IC50 [2]: > 100 µM
IC50 [3]: > 100 µM
IC50 [4]: > 100 µM

OC[C@H]1OC(n2c(Cl)nc3cc4cc(Cl)c(Cl)cc4nc32)[C@H](O)[C@@H]1O (stereo partly specified)
IC50 [1]: 8 µM
IC50 [2]: 18 µM
IC90 [5]: 9.2 µM
IC50 [3]: 90 µM
IC50 [4]: 18 µM

CC(C)Nc1nc2nc3cc(Cl)c(Cl)cc3nc2n1C1O[C@H](CO)[C@@H](O)[C@H]1O (stereo partly specified)
IC50 [1]: 70 µM
IC50 [2]: 100 µM
IC50 [3]: 100 µM
IC50 [4]: 32 µM

OC[C@H]1OC(n2c(Cl)nc3nc4cc(Cl)c(Cl)cc4cc32)[C@H](O)[C@@H]1O (stereo partly specified)
IC50 [1]: 11 µM
IC50 [2]: 21 µM
IC90 [5]: 45 µM
IC50 [3]: 70 µM
IC50 [4]: 2 µM

OC[C@H]1OC(n2c(NC3CC3)nc3nc4cc(Cl)c(Cl)cc4nc32)[C@H](O)[C@@H]1O (stereo partly specified)
IC50 [1]: 90 µM
IC50 [2]: > 100 µM
IC50 [3]: > 100 µM
IC50 [4]: 32 µM

OC[C@H]1OC(n2cnc3cc4cc(Cl)c(Cl)cc4cc32)[C@H](O)[C@@H]1O (stereo partly specified)
IC50 [1]: > 100 µM
IC50 [2]: > 100 µM
IC90 [5]: 17 µM
IC50 [3]: > 100 µM
IC50 [4]: > 100 µM

OC[C@H]1OC(n2c(NC3CC3)nc3cc4cc(Cl)c(Cl)cc4nc32)[C@H](O)[C@@H]1O (stereo partly specified)
IC50 [1]: 100 µM
IC50 [2]: > 100 µM
IC50 [3]: > 100 µM
IC50 [4]: > 100 µM

OC[C@H]1O[C@@H](n2cnc3cc(Cl)c(Cl)cc32)[C@H](O)[C@@H]1O [DICHLORORIBOBENZIMIDAZOLE]
IC50 [1]: 36 µM
IC90 [5]: 19 µM
IC50 [3]: 30 µM
IC50 [4]: 42 µM

CC(C)Nc1nc2nc3cc(Cl)c(Cl)cc3cc2n1C1O[C@H](CO)[C@@H](O)[C@H]1O (stereo partly specified)
IC50 [1]: 90 µM
IC50 [2]: 100 µM
IC50 [3]: > 100 µM
IC50 [4]: 32 µM

OC[C@H]1OC(n2cnc3nc4cc(Cl)c(Cl)cc4nc32)[C@H](O)[C@@H]1O (stereo partly specified)
IC50 [1]: > 100 µM
IC50 [2]: 45 µM
IC50 [3]: > 100 µM
IC50 [4]: 32 µM

OC[C@H]1OC(n2c(SCc3ccccc3)nc3cc4cc(Cl)c(Cl)cc4nc32)[C@H](O)[C@@H]1O (stereo partly specified)
IC50 [1]: > 100 µM
IC50 [2]: > 10 µM
IC50 [3]: > 100 µM
IC50 [4]: > 10 µM

OC[C@H]1OC(n2c(SCc3ccccc3)nc3nc4cc(Cl)c(Cl)cc4cc32)[C@H](O)[C@@H]1O (stereo partly specified)
IC50 [1]: 40 µM
IC50 [2]: 20 µM
IC50 [3]: > 100 µM
IC50 [4]: 4.2 µM

OC[C@H]1OC(n2c(Cl)nc3cc4cc(Cl)c(Cl)cc4cc32)[C@H](O)[C@@H]1O (stereo partly specified)
IC50 [1]: 19 µM
IC50 [2]: 3.2 µM
IC90 [5]: 2.3 µM
IC50 [3]: 26 µM
IC50 [4]: 2 µM

OC[C@H]1O[C@@H](n2c(Cl)nc3cc(Cl)c(Cl)cc32)[C@H](O)[C@@H]1O
IC50 [1]: 210 µM
IC90 [5]: 1.4 µM
IC50 [4]: 2.9 µM

OC[C@H]1OC(n2c(NC3CC3)nc3cc4cc(Cl)c(Cl)cc4cc32)[C@H](O)[C@@H]1O (stereo partly specified)
IC50 [1]: 55 µM
IC50 [2]: 32 µM
IC50 [3]: 80 µM
IC50 [4]: 32 µM

OC[C@H]1OC(n2c(SCc3ccccc3)nc3nc4cc(Cl)c(Cl)cc4nc32)[C@H](O)[C@@H]1O (stereo partly specified)
IC50 [1]: 20 µM
IC50 [2]: 20 µM
IC50 [3]: 30 µM
IC50 [4]: 4.2 µM

CC(C)Nc1nc2cc3cc(Cl)c(Cl)cc3cc2n1C1O[C@H](CO)[C@@H](O)[C@H]1O (stereo partly specified)
IC50 [1]: 146 µM
IC50 [2]: 32 µM
IC50 [3]: 80 µM
IC50 [4]: 32 µM

OC[C@H]1OC(n2c(NC3CC3)nc3nc4cc(Cl)c(Cl)cc4cc32)[C@H](O)[C@@H]1O (stereo partly specified)
IC50 [1]: > 100 µM
IC50 [2]: > 100 µM
IC50 [3]: > 100 µM
IC50 [4]: > 100 µM
